{
  "source": "paper PMC7034990",
  "about": "(Science Advances, 2020)",
  "key": {"[1]": {"target": "ABC-B1 (MDR1, P-glycoprotein) (Homo sapiens, UniProt P08183)", "sequence (P08183 whole entry, species assumed)": "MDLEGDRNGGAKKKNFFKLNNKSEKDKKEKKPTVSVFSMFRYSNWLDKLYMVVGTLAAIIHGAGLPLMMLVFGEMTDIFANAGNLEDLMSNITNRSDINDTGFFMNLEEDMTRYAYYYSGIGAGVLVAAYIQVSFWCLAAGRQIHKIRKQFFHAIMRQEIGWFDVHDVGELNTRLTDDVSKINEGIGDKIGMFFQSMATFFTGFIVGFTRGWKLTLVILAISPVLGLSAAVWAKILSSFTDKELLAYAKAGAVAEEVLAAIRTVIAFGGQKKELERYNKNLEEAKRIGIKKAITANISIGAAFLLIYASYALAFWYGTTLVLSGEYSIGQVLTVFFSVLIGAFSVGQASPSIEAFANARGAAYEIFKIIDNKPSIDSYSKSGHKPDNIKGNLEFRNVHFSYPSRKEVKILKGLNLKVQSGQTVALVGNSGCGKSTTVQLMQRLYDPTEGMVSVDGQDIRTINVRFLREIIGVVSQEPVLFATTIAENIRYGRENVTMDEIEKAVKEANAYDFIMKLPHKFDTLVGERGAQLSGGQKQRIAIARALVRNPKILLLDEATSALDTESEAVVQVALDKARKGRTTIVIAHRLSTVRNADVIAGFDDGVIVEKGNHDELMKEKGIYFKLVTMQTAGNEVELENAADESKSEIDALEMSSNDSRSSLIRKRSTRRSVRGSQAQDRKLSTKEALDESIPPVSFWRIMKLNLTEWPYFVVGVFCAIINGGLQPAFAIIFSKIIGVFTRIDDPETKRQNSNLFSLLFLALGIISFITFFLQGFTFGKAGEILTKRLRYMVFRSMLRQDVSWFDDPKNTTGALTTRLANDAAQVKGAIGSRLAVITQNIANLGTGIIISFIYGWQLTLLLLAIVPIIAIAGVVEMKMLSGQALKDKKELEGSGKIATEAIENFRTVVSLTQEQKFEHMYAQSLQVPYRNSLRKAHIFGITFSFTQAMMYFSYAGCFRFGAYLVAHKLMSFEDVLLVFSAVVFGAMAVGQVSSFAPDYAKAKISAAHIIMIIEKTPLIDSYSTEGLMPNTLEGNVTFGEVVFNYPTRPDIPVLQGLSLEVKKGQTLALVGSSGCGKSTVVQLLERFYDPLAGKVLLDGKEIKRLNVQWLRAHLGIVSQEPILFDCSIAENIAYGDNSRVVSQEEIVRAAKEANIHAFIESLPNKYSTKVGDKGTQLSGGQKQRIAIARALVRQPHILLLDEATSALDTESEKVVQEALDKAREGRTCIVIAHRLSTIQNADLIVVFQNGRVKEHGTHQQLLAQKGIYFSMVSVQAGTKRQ", "assay": "ABC transporter inhibition, ABC-B1", "type": "in vitro ADME"}, "[2]": {"test_system": "F508del-CFTR CFBE41o− cells", "assay": "Western blot of F508del-CFTR maturation in CFBE41o− cells", "type": "cell-based", "conditions": "24 hours", "in_short": "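Confluent CFBE41o− cells expressing F508del-CFTR were treated with test compounds or DMSO. They were lysed in RIPA with protease inhibitors and cleared at 15,300g, 4°C, 10 min. Lysates were run on SDS-PAGE and immunoblotted with mouse monoclonal anti-CFTR. Immature core-glycosylated band B runs near 150 kDa. Bands were quantified as regions of interest and normalised to GAPDH.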"}, "[3]": {"target": "F508del-CFTR in CFBE41o− cells (Homo sapiens, UniProt P13569, DEL508-508)", "assay": "Thermoaggregation assay of mutant CFTR in cell lysates", "type": "cell-based", "conditions": "lysates heat-denatured at 28° to 70°C; ARN23765 1 nM, VX-809 1 μM", "in_short": "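F508del-CFTR CFBE41o− cells were treated 24 h; wild-type CFTR CFBE41o− cells were run in parallel. Confluent cells received cycloheximide (150 μg/ml) for 2 h, were lysed in RIPA on ice and cleared at 15,000g, 10 min, 4°C. Lysate (50 μg) was heated 15 min at 28–70°C. Aggregates were removed at 15,000g, 15 min, 4°C; soluble CFTR was immunoblotted and normalised to HSP90AB1.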"}, "P574H-CFTR": {"target": "P574H-CFTR (Homo sapiens, UniProt P13569, P574H)", "assay": "Rescue of P574H-CFTR in FRT cells", "type": "cell-based", "conditions": "37 °C or 32 °C", "in_short": "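FRT cells stably co-expressing P574H-CFTR and HS-YFP (H148Q/I152L), plated at 50,000/well. After a PBS wash, cells were stimulated 25 min with forskolin 20 μM plus VX-770 1 μM. Iodide solution was then injected (final I− 100 mM) and YFP fluorescence read at 500/535 nm ex/em. Values were normalized to initial background-subtracted fluorescence. I− influx rate came from an exponential fit of the final 11 s.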"}, "[4]": {"test_system": "Ca2+-activated Cl− secretion in bronchial epithelia", "assay": "Ca2+-activated Cl− secretion elicited by UTP", "type": "cell-based, human", "conditions": "UTP 100 μM; ARN23765 10 nM, VX-809 1 μM, 24 hr", "in_short": "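Primary bronchial epithelial cells came from lung-transplant bronchi and were differentiated on porous inserts, then kept 2–3 weeks under air-liquid culture. Correctors or DMSO were given in basolateral medium. Epithelia were mounted in a vertical diffusion chamber, bicarbonate saline (126 mM NaCl, 24 mM NaHCO3, 10 mM glucose) both sides, gassed 5% CO2:95% air, 37°C. Voltage was clamped and short-circuit current recorded. ENaC was blocked with amiloride (10 μM).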"}},
  "data": [
    {"smiles": "CN(C(=O)c1cccc(-n2nc(C(F)(F)F)c3c2[C@@H](Oc2ccc(C(=O)O)cc2)CCC3)c1)c1ccc2c(c1)OC(F)(F)O2", "note": "[ARN23765]", "values": [
      {"measurement": "inhibition at 10 µM", "setting": "[1]", "result": 13, "unit": "%"},
      {"measurement": "F508del-CFTR maturation, band C", "setting": "[2]", "result": "at low concentrations was also observed"},
      {"measurement": "resistance to thermoaggregation of mature CFTR", "setting": "[3]", "result": "significantly increased the resistance to thermoaggregation of mature CFTR"},
      {"measurement": "P574H-CFTR function", "setting": "P574H-CFTR", "result": "improves the function of P574H-CFTR, particularly in combination with low temperature"},
      {"measurement": "Ca2+-activated Cl− secretion", "setting": "[4]", "result": "unaffected"}
    ]}
  ]
}
